Shown are actives, neighbours in structure and some others; about 0.72% of the full set was active somewhere.
PKD1 inh: inhibitors of human PKD1 kinase; PKD1 kinase fluorescence polarization assay; Q15139; 0.056% of 200,000 active; AID 797; inhibition, % (concentration not given with the values); in the data active = inhibition above about 50%
TNAP act hi DEA: increases human TNAP activity under high phosphate acceptor concentration | P05186 | purified TNAP, CDP-star luminescence, 1 M DEA, 30 min; stronger effect = higher value; 0 = EDTA background, 1 = DMSO-only activity | activation factor at 20 µM | 200,000 tested, under 10 active | AID 1136;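 active = activation factor at least 2 at 20 µM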
Target sequence (P05186 whole entry, looked up): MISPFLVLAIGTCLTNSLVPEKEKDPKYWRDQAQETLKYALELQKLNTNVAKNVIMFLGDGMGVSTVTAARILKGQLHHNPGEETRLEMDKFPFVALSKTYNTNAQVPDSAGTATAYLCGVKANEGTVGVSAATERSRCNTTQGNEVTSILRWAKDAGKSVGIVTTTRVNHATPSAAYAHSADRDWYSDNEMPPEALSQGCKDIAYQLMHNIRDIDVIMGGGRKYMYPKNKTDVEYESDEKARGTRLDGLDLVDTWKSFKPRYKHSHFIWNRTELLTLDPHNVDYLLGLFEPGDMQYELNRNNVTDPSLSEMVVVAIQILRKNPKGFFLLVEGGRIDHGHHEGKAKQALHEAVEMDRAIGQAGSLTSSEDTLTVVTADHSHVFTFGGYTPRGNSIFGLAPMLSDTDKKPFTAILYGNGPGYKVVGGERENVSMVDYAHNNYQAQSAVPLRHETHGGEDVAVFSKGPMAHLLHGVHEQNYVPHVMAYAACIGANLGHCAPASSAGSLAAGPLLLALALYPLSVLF
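system = human TNAP | amount = enzyme diluted 1/800 final | reagent = 100 µM CDP-star substrate | signal = luminescent substrate turnover signal | dosing = one dose, 20 µM | benchmarks = EDTA negative control, DMSO positive control | measure = activation factor | timing = 30 min reaction, room temperature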
Arbovirus inh: blocks arbovirus infection; arbovirus infection cell-based antiviral screen; inhibition, % at 10 µM; 0.37% of 200,000 active; AID 1251; in the data active = inhibition above about 30%
TNAP inh no acc: blocks human TNAP activity with no phosphate acceptor present | inhibition, % at 20 µM | purified TNAP, CDP-star luminescence, 30 min | 0.26% of 200,000 active;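 active = tissue-nonspecific alkaline phosphatase inhibition above about 50% at 20 µM in the single-dose screen, limit read from the data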;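 note: 0% = DMSO negative control and 100% = EDTA positive control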
TNAP inh hiacc: TNAP (human) inhibition, high acceptor. 0.03% of 200,000 active. inhibition, % at 20 µM. purified TNAP, CDP-star luminescence, 1 M DEA;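 active = over 50% inhibition of tissue-nonspecific alkaline phosphatase at 20 µM in the single-dose screen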;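 note: plate controls were DMSO wells for no effect and EDTA-quenched wells as full inhibition for full effect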
Starred values were filed as active, the others as inactive; · = no result given; ! = not confirmed by another sample.

SMILES	PKD1 inh	TNAP act hi DEA	Arbovirus inh	TNAP inh no acc	TNAP inh hiacc
CC(=O)NCC1=C(NC(C)=O)C2CC1C(C)(C)C2C (stereo not given)	-6	1	31*	-8	-2
O=C(O)c1cc(-c2ccc(/C=C3\NC(=O)N(c4ccc(Cl)cc4)C3=O)o2)ccc1Cl	2	1	58*	-3	4
COc1ccc(CNC(=O)C2Cc3ccccc3CN2C(=O)c2ccco2)cc1 (stereo not given)	105*	1	0	-8	2
O=C(COC(=O)CCCN=C1NS(=O)(=O)c2ccccc21)NC(=O)NC1CCCC1	-6	1	5	-9	-2
Cc1c(Cl)cccc1NC(=O)c1cc(-c2ccccc2O)n[nH]1	-3	1	30*	-51	1
OC(CNCC1(N2CCCCC2)CCCCC1)COc1ccc(Cl)cc1Cl (stereo not given)	-3	1.1	30*	-7	-7
Cc1ccc(S(=O)(=O)N2CCN(Cc3cc(C(C)C)ccc3O)CC2)cc1	-3	1	30*	-4	2
O=C(c1ccccc1)N1CCN(c2ccc([N+](=O)[O-])c(NCC3CCCO3)c2)CC1 (stereo not given)	-2	0.9	-4	3	11
O=C(O)CN1C(=O)C2C3CC(C2C1=O)C1C(c2ccc(F)cc2)c2sc(=O)[nH]c2SC31 (stereo not given)	-1	1	2	-10	0
COc1ccc(N=C2S/C(=C\c3ccc(OCC(=O)O)cc3)C(=O)N2CCc2c[nH]c3ccccc23)cc1	-1	1	46*	5	1
COc1cc(/C=C/C(=O)Nc2ccc(C)cc2)cc(OC)c1OC	-2	1	11	-16	-3
Cn1c(Oc2ccccc2NCc2cc(Br)ccc2O)cc(=O)n(C)c1=O	-5	1.1	32*	-15	-5
O=C(CC1N=C(Cc2ccccc2)NNC1=O)N/N=C/c1ccc([N+](=O)[O-])cc1 (stereo not given)	-4	1	3	-4	-3
Cc1ccc2c(c1)sc(C)[n+]2CCCS(=O)(=O)[O-]	-2	1	2	-10	-4
Cc1nn(-c2ccccc2)c(C)c1/C=N/NC(=O)c1cc(-c2cccc3ccccc23)n[nH]1	-7	1	-4	-12	0
Cc1ccc(CSCc2nc3ccccc3[nH]2)cc1	-4	1	36*	-56	-4
Cc1c(C2Nc3ccccc3C(=O)N2O)cnn1C (stereo not given)	-4	1	3	0	1
COC(=O)c1ccccc1NC(=O)c1cc(-c2ccc(O)cc2)on1	-8	1.1	48*	10	-8
CC1Cc2ccccc2N1S(=O)(=O)c1cccc(C(=O)N2CCN(c3ncccn3)CC2)c1 (stereo not given)	-5	1	38*	-3	-5
COc1ccc(-c2csc(Nc3ccc(S(=O)(=O)Nc4cc(C)on4)cc3)n2)cc1	-3	1.1	30*	-13	-7
O=C(CSc1ccc2c(c1)OCCO2)Nc1cccnc1	-7	1	2	-7	-3
COc1ccc(-c2nnc(-c3ccc(Br)o3)o2)cc1OC	-10	1	34*	4	-3
CCOc1cc(C(c2c(C)[nH][nH]c2=O)c2c(C)[nH][nH]c2=O)ccc1OS(=O)(=O)c1ccccc1	0	0.4	-13	24	62*
Cn1ncc2c1ncn1nc(CCc3ccccc3)nc21	-2	1	0	59*	3
Cc1c(C(=O)NC(Cc2ccccc2)c2nc3ccccc3[nH]2)cccc1[N+](=O)[O-] (stereo not given)	6	1	33*	8	0
SMILES	PKD1 inh	TNAP act hi DEA	Arbovirus inh	TNAP inh no acc	TNAP inh hiacc
Cn1cccc1CNC(=S)Nc1ccccc1F	-1	1	-3	-10	4
C=CCNC(=O)c1onc(CSc2ccccc2)c1C(=O)O	-8	1	12	-9	-1
CC(C)(C)c1ccccc1NC(=S)NC1CCCCC1	-9	1	6	-3	-1
CCn1nc(C)c(NC(=O)Nc2cccc(Cl)c2Cl)c1C	1	1.1	32*	-15	-5
Cc1ccc(NC(=O)c2ccc(Nc3c([N+](=O)[O-])cc([N+](=O)[O-])cc3[N+](=O)[O-])cc2)cc1	-9	0.5	-28	-6	54*
COc1cc(/C=C2\SC(c3ccccc3)=NC2=O)cc(Cl)c1O	1	0.8	-1	52*	25
Cc1ccc(-c2cc(NC(=O)CCl)n(-c3ccccc3)n2)cc1	-4	1	-30	-6	-3
CC1Cc2ccccc2N1c1ncnc(N)c1[N+](=O)[O-] (stereo not given)	68*	0.9	8	4	7
O=C(O)c1cc(-c2ccco2)[nH]n1	4	0.9	2	51*	5
C=CCn1c(SCC(=O)Nc2cc(C)on2)nnc1C1COc2ccccc2O1 (stereo not given)	-3	1	0	-9	-4
CCOc1ccc(C(=O)Nc2cccc(C(=O)O)c2C)cc1Cl	4	1	-8	-6	-2
Cc1ccc(-n2ncc3c2ncn2c(-c4ccncc4)nnc32)cc1	·	1	·	54*	-2
CCCCCCn1c(=O)c(Cc2ccccc2)c(O)c2ccccc21	-5	1	10	-20	-3
CCOC(=O)Cc1ccc2sc(-c3ccccc3)nc2c1	-10	1	-2	-26	-3
Nc1ccc(Cc2ccc(N)c(O)c2)cc1O	-3	0.8	6	57*	21
CC1(C)Cc2c(sc(NC(=O)c3ccccc3)c2C(=O)O)CO1	3	1	12	-5	-2
CCOC(=O)c1cc(-c2cc3ccccc3o2)n[nH]1	-10	1	-2	-15	-3
CC1=NNC(=O)C1CC(=O)N/N=C(\C)c1ccco1 (stereo not given)	1	1	0	-7	2
Cc1nc(Cl)sc1C(=O)Nc1cccc(Cl)c1C	-4	1	-2	-9	-4
Cn1c(-n2c(CCCN3C(=O)c4ccccc4C3=O)nc3ccccc3c2=O)nc2ccccc21	-3	1	-6	-5	-2
CCCc1c(OCCCCc2nn[nH]n2)ccc(C(C)=O)c1O	3	1	35*!	-11	-4
COC(=O)c1cc(-c2ccc(C)cc2)n[nH]1	1	1	-2	90*	-2
O=C(NC1CCCCC1)c1c2c(nc3ccccc13)CCC2	-4	1	10	0	3
CC1CCCN(C(=O)c2cccc(S(=O)(=O)Nc3cc(C(F)(F)F)ccc3Cl)c2)C1 (stereo not given)	3	0.9	42*	-6	6
COC(=O)c1c(NC(=O)C2C3CCC(C3)C2C(=O)O)sc2c1CCCCC2 (stereo not given)	79*	1.1	19	-9	-6
O=c1cc(-c2cccc3ccccc23)[nH][nH]1	-7	0.5	2	69*	48
O=C(c1ccc([N+](=O)[O-])cc1[N+](=O)[O-])n1cnc2ccccc21	7	0.9	0	-1	7
Cn1ncc2c1ncn1nc(COc3ccc4ccccc4c3)nc21	-2	1	5	-15	-3
Cc1ccc(OC(C)C(=O)N/N=C/c2ccccn2)cc1 (stereo not given)	6	1	-1	-10	-2

Screening data as filed in PubChem.
